Compounds with a hit are over-represented: about 2.4% of the library has one in this group of screens.
OPRM1-OPRD1 inv = inverse agonist of human OPRM1-OPRD1 heterodimerization. P35372+P41143. cell-based MOR-DOR heterodimer luminescence, inverse agonism. inhibition, % at 9.3 µM. 340,000 compounds, 0.21% hits. AID 504357; in the data active means inhibition above about 22%, passing the limit was not always enough;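 further: 0% = cells with DMSO and 100% = wells without cells with DMSO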
Target sequence (P35372 whole entry, looked up): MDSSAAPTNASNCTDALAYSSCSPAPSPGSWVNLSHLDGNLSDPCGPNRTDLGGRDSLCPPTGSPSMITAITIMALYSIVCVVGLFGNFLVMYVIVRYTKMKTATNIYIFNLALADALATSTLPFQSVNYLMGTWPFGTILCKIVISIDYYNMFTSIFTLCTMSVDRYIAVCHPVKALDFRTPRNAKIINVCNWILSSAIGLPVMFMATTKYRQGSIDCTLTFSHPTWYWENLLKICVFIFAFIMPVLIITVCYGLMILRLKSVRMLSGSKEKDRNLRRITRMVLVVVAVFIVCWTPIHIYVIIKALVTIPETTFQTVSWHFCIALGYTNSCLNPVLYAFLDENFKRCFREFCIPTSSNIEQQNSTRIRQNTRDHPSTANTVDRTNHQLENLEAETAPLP
Target sequence (P41143 whole entry, looked up): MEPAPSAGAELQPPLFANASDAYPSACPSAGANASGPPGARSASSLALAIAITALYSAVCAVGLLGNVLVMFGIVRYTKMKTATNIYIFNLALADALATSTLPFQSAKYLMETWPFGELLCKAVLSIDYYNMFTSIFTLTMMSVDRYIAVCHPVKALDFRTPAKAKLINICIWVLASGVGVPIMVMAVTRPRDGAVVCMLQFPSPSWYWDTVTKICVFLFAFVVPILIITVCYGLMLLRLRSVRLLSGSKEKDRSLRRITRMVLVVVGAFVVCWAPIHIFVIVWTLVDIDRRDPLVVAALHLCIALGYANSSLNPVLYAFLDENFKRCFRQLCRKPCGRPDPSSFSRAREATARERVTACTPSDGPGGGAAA
HTR5A ag ctr = counter-screen for OPRM1-OPRD1 agonists: human HTR5A agonism; P47898; HTR5A agonist assay, luminescence, cell-based; activation, % at 9.3 µM; 340,000 compounds, 0.61% hits; in the data active means activation mostly above about 9.5%, no sharp cut-off; inactive means mostly below about 7.6%;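 further: 0% = cells with vehicle only and 100% = reference agonist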
MOR-DOR ag = OPRM1-OPRD1 heterodimerization agonism. activation, % at 9.3 µM. P35372+P41143. cells, luminescence. 340,000 compounds, 0.3% hits; in the data active means activation above about 18%;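 further: 0% = vehicle-treated cells and 100% = reference agonist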
HTR5A inv ctr = counter-screen for OPRM1-OPRD1 inverse agonists: human HTR5A inverse agonism; P47898; HTR5A cell line, luminescence; inhibition, % at 9.3 µM; 340,000 compounds, 0.083% hits; in the data active means inhibition mostly above about 23%, no sharp cut-off; inactive means mostly below about 18%;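 further: 0% = cells with DMSO and 100% = no-cell wells with DMSO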
MC4R ag barr = activates human MC4R beta-arrestin recruitment; AID 540308; P32245; U2OS MC4R beta-arrestin complementation, luminescence; percent of melanotan II response, DMSO zero; activation, % at 8.9 µM; 360,000 compounds, 0.98% hits;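 active means activation above a per-plate cutoff, the mean activation of sample wells on that plate plus 3 SD, cut at about 8% in these data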
MC4R antag cAMP = human MC4R antagonism in cAMP assay. P32245. MC4R-expressing cells, MTII-stimulated cAMP, LANCE TR-FRET. inhibition, % at 6.5 µM. 360,000 compounds, 0.48% hits;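 active means inhibition above its plate's cutoff, the mean of tested wells on that plate plus 3 SD, cut at about 29% in these data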;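 further: 0% = Melanotan II alone and 100% = Melanotan II plus saturating MCL0020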
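System – human MC4R-expressing U2OS cells · Also added – Melanotan II · Dosing – one concentration, 6.5 µM nominal · Timing – 30-min compound, 1-h challenge, 1-h detection, room temperature · Measured by – Eu-cAMP/anti-cAMP TR-FRET, emission 671 nm · Replicates – singlicate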
U2OS cAMP counter = counter-screen for MC4R antagonists: nonselective cAMP signaling inhibitors; shares compounds with MC4R antag cAMP; parental U2OS, forskolin cAMP, LANCE TR-FRET; inhibition, % at 6.5 µM; 1,600 compounds, 26% hits; AID 602193;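 active means mean inhibition over triplicates above the low-control well mean plus 3 SD, set per campaign, cut at about 13% in these data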;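 further: signal is single emission at 671 nm which falls as cellular cAMP rises; 0% = forskolin-stimulated wells and 100% = buffer without forskolin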
MC4R antag conf = human MC4R cAMP antagonism confirmation; shares compounds with MC4R antag cAMP; MC4R-expressing cells, MTII-stimulated cAMP, TR-FRET; inhibition, % at 6.5 µM; 1,600 compounds, 27% hits; in the data active means inhibition above about 29%;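 further: 0% = agonist stimulated wells alone and 100% = agonist stimulated wells plus saturating reference antagonist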
MC4R barr ag = human MC4R beta-arrestin agonism confirmation. activation, % at 8.9 µM. U2OS MC4R beta-arrestin recruitment, luminescence; scaled DMSO 0%, Melanotan II 100%. 2,400 compounds, 31% hits. shares compounds with MC4R ag barr;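 active means mean activation across replicates above the hit cutoff set in the earlier primary screen, cut at about 8% in these data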
MOR DOR agonist = counter-screen for MC4R agonists: agonists of mu-delta opioid heterodimer; shares compounds with MC4R ag barr; U2OS PathHunter beta-arrestin, beta-gal luminescence; percent of deltorphin B response, DMSO zero; activation, % at 9.2 µM; 2,400 compounds, 5.8% hits; AID 602194;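 active means mean activation across replicates exceeds the hit threshold derived in the earlier primary screen, cut at about 18% in these data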;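 further: 100% = deltorphin B at 0.9 µM final and 0% = DMSO alone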
The depositor's hits bear a star; x = no result shown.

SMILES	OPRM1-OPRD1 inv	HTR5A ag ctr	MOR-DOR ag	HTR5A inv ctr	MC4R ag barr	MC4R antag cAMP	U2OS cAMP counter	MC4R antag conf	MC4R barr ag	MOR DOR agonist
COc1ccc(/C=N/n2c(C)nc3ccccc3c2=O)cc1	21.3	4.9	-4.0	-13.8	1.0	3.6	x	x	x	x
CCCCCCCCCCCCCCCC[N+](C)(C)Cc1ccc(F)cc1	-16.5	11.0*	3.4	-42.2	16.2*	41.7*	-1.1	31.9*	31.1*	13.3
Cc1ccc(S(=O)(=O)NCCC(=O)OCC(=O)N2CCCC2=O)cc1	4.3	-0.6	-0.6	1.6	-1.6	5.1	x	x	x	x
CCCCCCCCCCC[N+](C)(C)CC/C=C1/c2ccccc2Sc2ccc(Cl)cc21	-44.8	1.9	8.7	-6.8	20.9*	36.0*	6.5	29.9*	24.6*	19.1*
COC(=O)C=C1CCC2C3CCC4=CC(=O)C(Br)CC4(C)C3C(=O)CC12C (stereo unspecified)	6.4	-2.1	-1.3	8.2	-1.0	30.8*	2.5	21.9	x	x
O=C(COC(=O)[C@H](Cc1ccccc1)NC(=O)c1cccs1)Nc1c(Cl)cccc1Cl	-5.2	0.8	1.0	-2.1	-0.6	31.3*	14.4*	34.6*	x	x
O=C(CCCn1ncn2c(cc3occc32)c1=O)NCc1ccccc1F	5.2	1.7	-1.0	-23.2	-1.0	5.4	x	x	x	x
COc1ccc(N2CC(C(=O)Nc3nnc(Cc4ccccc4)s3)CC2=O)cc1 (stereo unspecified)	-5.5	8.3	0.8	1.2	-1.2	14.2	x	x	x	x
COc1ccc(C(=O)N(C)CC2CCN(CCc3cccc(C(F)(F)F)c3)CC2)cc1C	-61.4	-2.7	13.2	10.0	-1.1	14.7	x	x	x	x
COc1ccc(NC(=O)c2ccc3ccccc3n2)cc1S(=O)(=O)N1CCCCC1	9.5	1.8	-1.7	-17.6	-1.6	0.2	x	x	x	x
N#Cc1c(N)nc2c(c1-c1ccc3c(c1)OCO3)CCc1ccccc1-2	-20.4	-3.1	3.6	10.6	-1.3	20.4	x	x	x	x
COc1ccc(C)cc1NCc1cc(=O)oc2cc(-c3ccccc3)c(O)cc12	-24.4	8.1	4.8	-11.0	13.0*	7.2	x	x	1.6	4.0
O=C(Nc1ccccc1-c1nc2ccccc2[nH]1)c1ccc(N2C(=O)CCC2=O)cc1	-31.2	-2.5	5.5	6.4	10.3*	35.3*	-0.9	26.8	2.3	10.1
CCOc1ccccc1-c1nc(-c2ccc(NC(=O)Cc3ccc(OC)cc3)cc2)no1	-77.3	10.6	15.6	-23.2	21.1*	-12.6	x	x	25.0*	20.6*
N=c1c2c(ncn1Cc1ccco1)Oc1cc(O)ccc1C2c1ccccc1 (stereo unspecified)	-7.8	-0.2	1.4	0.6	-0.3	33.1*	-0.5	-1.1	x	x
CCOc1ccc(NC(=O)CN2C(=O)CSC2=O)cc1	6.3	0.1	-1.1	-0.2	-2.2	-4.3	x	x	x	x
CC(=O)NCC(c1cccs1)S(=O)(=O)c1ccc(F)cc1 (stereo unspecified)	-4.8	-2.7	0.9	2.2	1.4	33.4*	5.4	5.7	x	x
Cn1c(SCC(=O)Nc2ccc(Cl)cc2)nnc1C1CC1	9.0	3.4	-1.4	14.6	-0.2	6.8	x	x	x	x
Cc1nnc(-c2cccc(Br)c2)c2cn(-c3cccc(Br)c3)nc12	-13.3	1.1	2.5	-2.8	13.1*	32.7*	5.3	29.4*	5.6	5.3
O=C(Nc1ccccc1-c1nc2ccccc2[nH]1)c1ccc(S(=O)(=O)N2CCCCC2)cc1	-16.2	7.4	3.0	-35.4	-1.8	5.3	x	x	x	x
Cc1ccc(C)c(S(=O)(=O)N2CCN(C(=O)c3ccc(OCc4c(C)noc4C)cc3)CC2)c1	-11.7	9.8	1.7	-25.5	0.2	0.9	x	x	x	x
CCN=C1SC(CC(N)=O)C(=O)N1CC (stereo unspecified)	-7.5	7.2	1.3	-18.6	1.9	32.4*	3.9	3.8	x	x
O=C(OCC(=O)c1ccccc1Br)c1ccccn1	9.5	-2.2	-1.9	22.1	-0.2	0.8	x	x	x	x
CCc1nnc(NS(=O)(=O)c2ccc(NC(=S)NC(=O)/C=C/c3ccc(C(C)C)cc3)cc2)s1	13.3	-2.7	-2.3	11.3	24.3*	29.1*	-2.4	-5.7	0.8	0.9
Cc1ccc(-n2nc3ccc(NC(=S)NC(=O)/C=C/c4ccco4)cc3n2)cc1	-0.3	1.8	0.1	-1.8	2.5	41.2*	4.7	25.7	x	x
SMILES	OPRM1-OPRD1 inv	HTR5A ag ctr	MOR-DOR ag	HTR5A inv ctr	MC4R ag barr	MC4R antag cAMP	U2OS cAMP counter	MC4R antag conf	MC4R barr ag	MOR DOR agonist
O=C(NCCc1ccccn1)c1ccc(OC2CCN(CCc3ccccc3)CC2)cc1	-78.6	1.1	15.1	-1.6	-1.9	-1.9	x	x	x	x
CC(=O)OC[C@]12CC[C@H]3[C@@](C)(CC[C@H]4C(C)(C)CCC[C@]34C)[C@@H]1CC(C1=CC(=O)OC1O)O2 (stereo partly specified)	x	x	x	x	91.5*	51.6*	5.5	35.3*	26.1*	82.2*
Cc1noc(C)c1CSc1nnc(-c2cccnc2)n1C1CCCCC1C (stereo unspecified)	13.0	4.9	-2.1	-1.5	1.1	0.5	x	x	x	x
CCCn1nnc(NC(=S)NC(=O)/C=C/c2ccco2)n1	10.8	2.0	-2.1	16.1	-2.0	9.4	x	x	x	x
Cc1cc(NC(=O)CSc2nc(CCC3CCCC3)nc3ccccc23)no1	-34.5	3.2	6.8	-9.9	4.6	11.8	x	x	x	x
O=C(/C=C/c1ccc2c(c1)OCO2)N1CCN(c2ccc(Cl)cc2)CC1	1.4	2.6	-0.3	-4.9	13.0*	28.6*	-2.9	-16.6	2.0	4.2
COc1ccc2oc(=O)c(-c3csc(Nc4cccc(O)c4)n3)cc2c1	-28.4	-3.0	5.0	10.1	13.2*	30.1*	5.0	1.8	27.9*	4.5
Cc1cc(NC(=O)CSc2nc(-c3ccccc3)c(C#N)c(=O)[nH]2)no1	11.1	1.3	-2.1	-11.0	1.9	34.5*	26.3*	50.0*	x	x
Nc1nc(-c2cc(O)ccc2[N+](=O)[O-])cc(-c2ccccc2)c1[N+](=O)[O-]	-37.1	1.6	7.4	-6.1	11.1*	-16.6	x	x	1.1	3.5
CCCCCCCCCC[N+](C)(C)CC/C=C1/c2ccccc2Sc2ccc(Cl)cc21	-46.2	-0.6	9.0	2.4	17.4*	41.0*	9.2	40.1*	17.8*	25.8*
Cc1cc(Sc2nc(N)ncc2[N+](=O)[O-])ncn1	-8.2	-0.5	1.1	1.5	-1.7	40.4*	20.4*	34.6*	x	x
